# TDP2 absorb: human TDP2 enzyme inhibitors, primary screen, biochemical, epi absorbance, recombinant enzyme; T5PNP hydrolysis, p-nitrophenol absorbance 415 nm; inhibition, % at 12.8 µM; hit rate 0.34% among 370,000;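 active means inhibition above the mean of all tested compounds plus 3 SD, set per campaign, cut at about 25% in these data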;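 further: 0% = DMSO with enzyme and 100% = buffer with substrate but no TDP2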
#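 Evaluation: % inhibition relative to enzyme-containing and enzyme-free wells. Material: recombinant human TDP2. Benchmarks: enzyme-free and DMSO wells. Timing: enzyme reaction with compound for 2 h at 37 °C. Compound dosing: 12.8 µM only. Measured by: p-Nitrophenol epi absorbance. Reagent: T5PNP substrate at 5 mM, a TopII-DNA adduct mimic. Replication: single well per compound.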
# eLon inh: inhibitors of E. coli Lon protease, primary screen, biochemical, fluorescence polarization; P0A9M0; purified E. coli Lon protease; inhibition, % at 7.94 µM; hit rate 0.42% among 360,000; AID 602123, 2011; in the data active means inhibition above about 13%, passing the limit was not always enough;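 further: 0% = enzyme with probe and DMSO and 100% = no enzyme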
# GSTO1 counter: inhibitors of recombinant GSTO1, primary screen, counter-screen for RBBP9 inhibitor project, biochemical, fluorescence polarization; inhibition, % at 5.96 µM; hit rate 1.1% among 300,000; Glutathione S-transferase omega-1 (Homo sapiens), P78417; activity-based probe fluorescence polarization; AID 1974, 2009;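 active means inhibition above the campaign mean inhibition plus 3 SD, cut at about 35% in these data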;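 further: 0% = GSTO1-1 with DMSO and 100% = wells lacking GSTO1-1 enzyme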
# PAD4 FP inh: human PAD4 inhibitors, primary screen, biochemical, fluorescence polarization, 1536-well format; Protein-arginine deiminase type-4 (Homo sapiens), Q9UM07; inhibition, % at 6.36 µM; hit rate 0.41% among 330,000; recombinant PAD4, RCA probe fluorescence polarization;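 active means percent inhibition above a cutoff equal to the mean of all tested compounds plus 3 SD, cut at about 15% in these data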;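 further: 0% = PAD4 with RCA probe and DMSO and 100% = probe without PAD4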
# Target sequence (Q9UM07 whole entry, looked up): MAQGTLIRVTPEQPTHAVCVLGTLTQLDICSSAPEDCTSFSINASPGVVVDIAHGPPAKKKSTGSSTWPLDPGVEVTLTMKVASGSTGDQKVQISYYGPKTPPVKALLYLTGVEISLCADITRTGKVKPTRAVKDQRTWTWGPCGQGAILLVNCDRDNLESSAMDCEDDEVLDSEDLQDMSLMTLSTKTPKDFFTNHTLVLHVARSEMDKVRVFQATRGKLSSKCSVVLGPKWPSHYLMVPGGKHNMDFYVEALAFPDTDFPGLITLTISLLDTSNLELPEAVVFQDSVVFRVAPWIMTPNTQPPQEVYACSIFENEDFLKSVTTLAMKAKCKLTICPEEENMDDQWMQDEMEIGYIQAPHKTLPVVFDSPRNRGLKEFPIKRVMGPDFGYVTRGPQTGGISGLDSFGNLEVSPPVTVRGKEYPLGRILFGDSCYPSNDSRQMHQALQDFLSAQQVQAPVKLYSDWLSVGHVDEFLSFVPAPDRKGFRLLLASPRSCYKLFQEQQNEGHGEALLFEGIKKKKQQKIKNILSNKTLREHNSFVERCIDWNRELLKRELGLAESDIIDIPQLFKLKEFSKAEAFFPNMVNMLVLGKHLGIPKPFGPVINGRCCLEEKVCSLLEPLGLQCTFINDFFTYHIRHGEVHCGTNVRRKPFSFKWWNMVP
# PRMT1 inh: PRMT1 methyltransferase inhibitors, primary screen, biochemical, fluorescence polarization | inhibition, % at 2.79 µM | recombinant PRMT1, activity-based probe fluorescence polarization | AID 652257, 2013 | hit rate 1.3% among 370,000;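 active means inhibition above about 21% made by adding two undisclosed values, limit read from the data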
# PRMT1 inh conf: PRMT1 methyltransferase inhibitors, confirmation, biochemical, fluorescence polarization, triplicate | recombinant His-PRMT1, activity-based probe fluorescence polarization | inhibition, % at 2.79 µM | hit rate 42% among 3,300 | shares compounds with PRMT1 inh;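 active means mean inhibition across replicates above the hit cutoff derived for the earlier primary screen, cut at about 22% in these data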
# * = called active by the depositor; / = no result given. The list is not random: actives were taken first. Their share in the collection is about 2.5%.
SMILES,TDP2 absorb,eLon inh,GSTO1 counter,PAD4 FP inh,PRMT1 inh,PRMT1 inh conf
C/C(CCc1oc2ccc(Cl)cc2c1-c1ccc(C)o1)=N\O,-9,2,-6,-10,33*,1
COC(=O)CCCC1=CC2=CC(=O)C(C)(OC(=O)c3ccco3)C(=O)C2=CO1 (centres undefined),/,/,30,15,/,/
O=C(O)/C=C/C(=O)Nc1ccccc1SC(F)(F)F,-6,1,0,0,61*,36*
CCCN(CCC)Cc1cc(=O)oc2cc(OC)ccc12,-2,6,/,/,7,/
Fc1ccc(CC2CCN(c3ncnc4sccc34)CC2)cc1,6,/,/,/,1,/
O=C(Nc1nc2c(Br)cccc2s1)c1ccc2c(c1)OCCO2,-2,/,/,/,1,/
CCOC(=O)Cc1nc(N2CCN(C(=O)C3CCCO3)CC2)c2c(C)c(C(=O)OCC)sc2n1 (centres undefined),4,/,/,/,-11,/
Cc1cc(O)c(N=Cc2cc3c(cc2[N+](=O)[O-])OCO3)cc1C,0,-11,34,-5,25*,22*
COc1cccc(N2C(=O)CC(N3CCC(C(N)=O)(N4CCCCC4)CC3)C2=O)c1 (centres undefined),-10,-8,-2,0,54*,2
Oc1ccccc1C(=S)N1CCCCC1,1,-3,16,-2,36*,20
CN(C)CC1CC/C(=C\c2ccc(O)cc2)C1=O (centres undefined),0,-5,/,/,53*,45*
CC(C)c1nnc(SCC(=O)NCCC2=CCCCC2)n1N,-10,4,-3,3,34*,39*
Nc1c(C(=O)c2ccccc2)sc2nsc(SCCN3CCCC3)c12,3,-140,-15,6,27*,12
CC(=O)n1cc(CO)c2ccccc21,5,-4,7,0,-7,/
N#Cc1ccc(N)cc1OCCCN1CCCCC1,3,4,/,/,0,/
C/C=C/COC(=O)c1[nH]c2c(c1C)C(=O)CC(c1ccco1)C2 (centres undefined),5,-4,-1,0,43*,8
CC(=O)Nc1ccc(SC[C@H](Cc2ccccc2)N2CCN(CCc3ccccc3)CCC2=O)cc1,2,-5,0,7,29*,42*
Cc1cccc(C(=O)Nc2nc3ncccn3c2-c2ccc(F)c(F)c2)c1,6,/,/,/,1,/
O=C1c2ccccc2C2N1CCCN2C(=O)c1sc2ccccc2c1Cl (centres undefined),3,6,/,/,0,/
NCCS,3,-13,2,-2,42*,32*
O=C(NCc1ccccn1)C1Nc2ccc(OC(F)(F)F)cc2C2C=CCC12 (centres undefined),11,-12,2,-4,34*,4
COC(=O)[C@@]1(Sc2ccc(C)cc2)CC(=O)N(C(=O)c2ccccc2)[C@@H]1c1ccccc1,6,-4,/,/,68*,77*
COc1ccccc1NC(=O)CSC(N)=O,-3,3,2,7,81*,93*
Cc1ccc(NC(=O)CSc2nnc(-c3cc(C)[nH]n3)n2N)cc1,12,3,11,-2,-1,/
CC(C)C[C@H]1CNC(=S)N1CC1CCCN1C[C@H](CC(C)C)N1C[C@H](Cc2ccccc2)N(CC2CCCCCC2)C1=S (some centres undefined),-12,-10,/,/,31*,1
SMILES,TDP2 absorb,eLon inh,GSTO1 counter,PAD4 FP inh,PRMT1 inh,PRMT1 inh conf
Oc1ccccc1/C=N/NC(=S)NC1CC2CCC1C2 (centres undefined),10,-3,-23,-3,4,/
COc1cc2c(cc1OC)CN(C(=O)CSC1=NCCS1)CC2,7,-16,/,/,4,/
CN(CCCOC(=O)c1occ2ccccc12)C1CN(Cc2cn(Cc3ccccc3Cl)nn2)S(=O)(=O)C1 (centres undefined),-3,/,/,/,5,/
CN1C(=O)C[C@@](C#N)(C(=O)NCC(F)(F)F)[C@H]1c1ccccc1,-7,/,/,/,0,/
O=C(OCC#CCSc1nnc(-c2cccc3ccccc23)o1)c1ccsc1,-2,/,/,/,-1,/
CC(OC(=O)c1ccc(S(C)(=O)=O)c([N+](=O)[O-])c1)C(=O)NC1C2CC3CC(C2)CC1C3 (centres undefined),4,1,/,/,9,/
O=C(CSc1nc2ccccc2s1)Nc1cc(C(=O)O)cc(C(=O)O)c1,13,1,-12,1,42*,58*
CCOC(=O)c1c(NC(=S)Nc2ccccc2)sc2c1CCN(CC)C2,-12,-101,-11,-2,28*,11
CCN1CCN(C(=S)c2ccc([N+](=O)[O-])cc2)CC1,11,-6,3,4,34*,35*
Brc1cc2c(cc1C1Nc3ccccc3C3C=CCC31)OCO2 (centres undefined),-1,-11,2,0,-1,/
O=C(CCN1CCc2ccccc2C(c2ccccc2)C1)c1ccc2c(c1)OCCO2 (centres undefined),7,-9,-14,-6,38*,20
CCOC(=O)C1CCCN(C2CC(=O)N(c3cccc(C)c3)C2=O)C1 (centres undefined),17,0,0,-6,63*,10
Cc1ccc(/C=C2/NC(=O)N(Cc3ccccc3)C2=O)o1,10,4,4,0,66*,15
O=C(Nc1nc2ccsc2c(=O)s1)c1ccc(Cl)cc1,-19,11,4,6,-3,/
O=S1(=O)c2ccc(Br)cc2OCCC2CCCCN21 (centres undefined),8,/,/,/,1,/
COc1cc(C2Nc3c(F)cccc3C3C=CCC32)cc(Br)c1OC (centres undefined),-9,-5,-9,-9,19,/
COc1ccc(-c2cc(C(=O)N(C3CCCCC3)C3CCCCC3)no2)cc1,4,/,/,/,3,/
COc1ccc(CNCC#CC2=CCCCC2)c(OC)c1,-4,/,/,/,4,/
Cc1noc(C)c1C(=O)N1CCC1(C)C(=O)NS(=O)(=O)c1cccs1 (centres undefined),4,-3,/,/,5,/
FC(F)(F)c1ccc(Cl)c(-n2c(-c3cc(-c4ccco4)[nH]n3)n[nH]c2=S)c1,9,-6,-9,-7,25*,28*
CCc1ccccc1N1CSC2=C(C#N)C(c3ccccc3F)CC(=O)N2C1 (centres undefined),5,-23,8,-4,54*,42*

# High-throughput results as filed in PubChem.
